Reference: ChEMBL document CHEMBL1148187, “Modified taxols, 9. Synthesis and biological evaluation of 7-substituted photoaffinity analogues of taxol” (J Nat Prod, 1993)
Activity calls are given as the source filed them. No cut-off for these calls is given here.

Columns and labels:
Bos taurus [1] = organism: Bos taurus; test: Induction of bovine brain tubulin polymerization at 10 uM by turbidimetry at 37 degC in presence of 4-morpholine-ethanesulfonate
In short: (§1)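 Low ionic strength turbidimetry at 350 or 420 nm: 10 μM purified bovine brain tubulin in 0.1 M 4-morpholine-ethanesulfonate (pH 6.9), 0.5 mM MgCl2, 100 μM GTP, 4% DMSO. Baseline at 0°, then temperature stepped to 15° and 37°.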

[2] = Inhibition of bovine brain tubulin depolymerization after 20 mins by turbidimetry; set-up: species or system Bos taurus
In short: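 Purified bovine brain tubulin 10 μM (1.0 mg/ml) in 1.0 M monosodium glutamate (pH 6.6), 50 μM GTP, 4% DMSO, with varying analogue concentrations. Temperature jump 0 to 37°, held about 20 min, then reverse jump to 0°. Maximum depolymerization rate read as fall in A350 or A420. IC50 interpolated; at least three independent determinations.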

Bos taurus [3] = organism: Bos taurus; test: Induction of bovine brain tubulin depolymerization at 10 uM by turbidimetry in presence of glutamate
In short: (§2)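 Turbidimetry at 350 or 420 nm of 10 μM purified bovine brain tubulin in 1.0 M monosodium glutamate (pH 6.6), 50 μM GTP, 4% DMSO. Baseline at 0°, then stepped temperatures: 15°, 37°, then down to 10° and 0° to follow depolymerization.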

Bos taurus [4] = organism: Bos taurus; test: Induction of bovine brain tubulin polymerization at 10 uM at 0 degC by turbidimetry at lower temperature in presence of glutamate; conditions: in the assay text read “at 15 degC” for “at 0 degC”; in short: as §2
Bos taurus [5] = organism: Bos taurus; test: Induction of bovine brain tubulin polymerization at 10 uM by turbidimetry at 15 degC in presence of 4-morpholine-ethanesulfonate
In short: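 Purified bovine brain tubulin at 10 μM (1.0 mg/ml) in 0.1 M 4-morpholine-ethanesulfonate (pH 6.9) with 0.5 mM MgCl2, 100 μM GTP, 4% (v/v) DMSO, and agent at 10 μM. Baseline was read at 0°, the controller was then set to 15°, and later temperature steps followed. Polymerization was followed by turbidity at 350 or 420 nm.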

Bos taurus [6] = organism: Bos taurus; test: Induction of bovine brain tubulin polymerization at 40 uM by turbidimetry in presence of 4-morpholine-ethanesulfonate; in short: as §1

**Q.** For `CC(=O)O[C@H]1C(=O)[C@@]2(C)[C@H]([C@H](OC(=O)c3ccccc3)[C@]3(O)C[C@H](OC(=O)[C@H](O)[C@@H](NC(=O)c4ccccc4)c4ccccc4)C(C)=C1C3(C)C)[C@]1(OC(C)=O)CO[C@@H]1C[C@@H]2O` [PACLITAXEL], which Activity (Bos taurus [1]) is on record?
**A.** Active

**Q.** What about the IC50 [2] of the same compound?
**A.** 420 nM

**Q.** And the Activity (Bos taurus [3])?
**A.** < 50%

**Q.** And the Activity (Bos taurus [4])?
**A.** Active

**Q.** And the Activity (Bos taurus [5])?
**A.** inactive

**Q.** Which IC50 [2] does the source give for `CC(=O)O[C@H]1C(=O)[C@]2(C)[C@@H](OC(=O)c3ccccc3)C[C@H]3OC[C@@]3(OC(C)=O)[C@H]2[C@H](OC(=O)c2ccccc2)[C@]2(O)C[C@H](OC(=O)[C@H](O)[C@@H](NC(=O)c3ccccc3)c3ccccc3)C(C)=C1C2(C)C` [PACLITAXEL C7 BENZOIC ACID ESTER] here?
**A.** 650 nM

**Q.** What about the Activity (Bos taurus [6]) of the same compound?
**A.** inactive
